Only some compounds are listed: those with a hit (about 3.7% of all), similar ones and a draw of the others.
NPY-Y1 PAM-ag – human NPY-Y1 potentiation or agonism, primary screen; activation, % at 3.6 µM; NPY-Y1 expressing cells, potentiator/agonist activation; P25929; actives 0.37% (n = 220,000); AID 1304; in the data active means activation above about 33%, passing the limit was not always enough;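 further: cells stimulated with NPY at EC10 then isoproterenol at EC100; 0% = low agonist plus stimulus and 100% = saturating agonist plus stimulus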
NPY2 pot ag – potentiates or activates human NPY-Y2 receptor; P49146; cells expressing NPY-Y2, potentiator/agonist read-out; activation, % at 3.6 µM; actives 0.45% (n = 220,000); in the data active means activation above about 27%;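 further: cells stimulated with NPY near EC25 plus isoproterenol at EC100; 0% = vehicle plus submaximal agonist and 100% = vehicle plus saturating agonist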
Target sequence (P49146 whole entry, looked up): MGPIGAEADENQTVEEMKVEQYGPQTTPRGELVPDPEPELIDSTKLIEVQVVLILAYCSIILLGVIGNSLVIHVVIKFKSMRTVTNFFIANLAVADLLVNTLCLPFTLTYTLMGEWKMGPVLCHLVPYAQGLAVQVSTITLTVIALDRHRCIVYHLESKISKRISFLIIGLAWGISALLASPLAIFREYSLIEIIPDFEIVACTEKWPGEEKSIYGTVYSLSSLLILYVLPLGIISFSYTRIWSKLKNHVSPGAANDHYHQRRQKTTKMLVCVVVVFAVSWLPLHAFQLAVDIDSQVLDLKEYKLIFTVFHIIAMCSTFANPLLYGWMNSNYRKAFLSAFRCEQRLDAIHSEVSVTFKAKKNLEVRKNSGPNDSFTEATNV
NPY Y2 blocker – blocks the human neuropeptide Y Y2 receptor | P49146 | NPY-Y2 expressing cells, antagonist mode | inhibition, % at 2.7 µM | actives 0.99% (n = 140,000); in the data active means inhibition above about 17%;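 further: 0% = vehicle with agonist challenge and 100% = reference antagonist with challenge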
Furin inh – inhibitors of human furin. P09958. purified furin, fluorogenic substrate cleavage. inhibition, % at 20 µM or 30 µM. actives 0.061% (n = 220,000). AID 463115; in the data active means inhibition above about 25%
NPY-Y1 antag – blocks the human neuropeptide Y Y1 receptor; inhibition, % at 3.6 µM; AID 1040; HEK293-CNG Y1 cells, membrane potential fluorescence; NPY at EC95, then isoproterenol; actives 1% (n = 200,000);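 active means inhibition above the campaign mean inhibition of all tested compounds plus 3 SD, cut at about 20% in these data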;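 further: 0% = DMSO wells given NPY plus isoproterenol and 100% = isoproterenol alone without NPY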
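Assay system: HEK293 Y1/CNG channel cell line; Doses: single compound dose of 3.6 µM, 0.4% DMSO; Timing: dye 3 h, compound 60 min room temperature, stimulation 45 min; Technique: Membrane-potential fluorescent dye readout; Measure: % inhibition of NPY effect.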
Cl transport mod – modulators of human KCC2 chloride dependent transport. B-score of Tl+ flux slope (higher = more flux/activation; lower = inhibition) at 10 µM. KCC2 cells, thallium flux FluoZin-2 fluorescence. actives 2.2% (n = 190,000);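 active means thallium flux slope and its plate-corrected score both differing from the plate sample mean at a set confidence after two filtering rounds, in either direction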;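 further: slope of fluorescence scaled to starting intensity during 10 to 20 s after thallium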
* hit, by the source's call; i = inactive; . = no result shown.

SMILES	NPY-Y1 PAM-ag	NPY2 pot ag	NPY Y2 blocker	Furin inh	NPY-Y1 antag	Cl transport mod
CC(C)(C)NC(=O)CON=C1c2ccccc2-c2ccccc21	-1	-4	8	-21	10	-0.54
COc1ccc(-c2csc(-c3[nH]cnc3N)n2)cc1	-4	-22	.	-10	-1	-1.1
CCN(CC)S(=O)(=O)c1ccc(C)c(NC(=O)c2cc(C)oc2C)c1	15	-5	.	-27	20*	-0.095
COc1ccccc1-c1ccc(SCC(=O)NCCc2ccccc2)nn1	-12	-1	.	10	1	-1.3
CCOc1cc(S(=O)(=O)NCc2ccncc2)ccc1Cl	-31	9	.	-12	2	1.2
COCC1CCCN(Cc2cn(-c3ccccc3)nc2-c2ccc3c(c2)OCO3)C1 (configuration not stated)	65*	96*	.	-17	6	0.17
CC1CCC(C(C)C)C(OCC(O)CNC(C)(C)C)C1 (configuration not stated)	106*	99*	.	-19	-6	-1.9
CC(C)N1C(=S)SC(C)(C)C1NO (configuration not stated)	7	-1	4	-26	2	-0.41
CCn1c(=O)cc(SCC(=O)N2CCN(c3ccccn3)CC2)c2ccccc21	-14	-21	7	-13	1	-2.2
CCOc1ccc(/C=C/C(=O)c2cc(Br)ccc(=O)c2O)cc1	-19	1	7	-10	-5	31*
COc1ccc(NC(=S)N/N=C/c2cccn2Cc2ccc(F)cc2Cl)cc1	3	2	.	-4	2	3.8*
N#Cc1nc(COc2ccccc2)oc1N1CCN(Cc2ccccc2)CC1	-24	-15	28*	-18	21*	.
O=C1NC(=S)/C(=C\c2ccc(-c3ccccc3Cl)o2)S1	8	6	-2	-7	-7	25*
CN(C)S(=O)(=O)c1ccc(NC(=S)NC(=O)c2ccc(Br)o2)cc1	-4	-9	.	-10	3	13*
C/C(=N\NC(=O)c1ccc(-c2ccccc2)cc1)C1C(=O)c2ccccc2C1=O	2	6	.	-31	-4	0.93
O=C(Nc1nccs1)c1ccc(S(=O)(=O)NCC2CCCCC2)cc1	42*	29	4	-27	-16	-0.99
CCCN(CCC)CCCNC(=S)Nc1ccc2nc(N3CCCC3)cc(C)c2c1	-25	-11	.	-20	22*	-1.3
CS(=O)(=O)N(CCc1ccccc1)CC(=O)N1CCCCC1	-3	-1	2	-17	-4	-0.2
COc1ccccc1N1CCN(C(=O)C2CC=CCC2C(=O)O)CC1 (configuration not stated)	20	10	2	-17	7	-3.6*
CCC(C)(C)NC(=O)C(c1ccccc1)N(Cc1cccs1)C(=O)Cn1nnc2ccccc21 (configuration not stated)	-328	-187	133*	-11	136*	1.3
O=C(COc1cccc(Cl)c1)Nc1ccc2c(c1)CCC2	-41	-17	11	8	10	-0.21
CN(C)CCNC(=O)c1ccc2c(c1)N(Cc1ccc(F)cc1)CCS2	75*	65*	5	-58	-8	.
CC(=O)n1cc([C@H]2C=C(C(=O)NCc3ccccc3)O[C@@H](OCc3ccc(CO)cc3)C2)c2ccccc21	-19	-4	.	2	-2	-2.8*
COC(=O)c1ccc(NC(=S)NC(=O)c2c(Cl)cnn2C)cc1	-14	-20	11	-11	9	36*
O=C(NOC(=O)c1ccccc1Cl)c1cccs1	-4	13	2	-11	9	-0.76
SMILES	NPY-Y1 PAM-ag	NPY2 pot ag	NPY Y2 blocker	Furin inh	NPY-Y1 antag	Cl transport mod
Cn1c(-c2ccc3c(c2)OCO3)cnc1NCc1ccccc1Cl	-7	-2	.	1	12	-1.4
CC1CC1C(=O)Nc1nc(-c2cccs2)c(-c2cccs2)s1 (configuration not stated)	-1	12	10	-14	5	-0.55
COc1ccc(-c2cc(C(F)F)n3ncc(C(=O)NCC4CCCO4)c3n2)cc1 (configuration not stated)	-33	-24	29*	-17	29*	-0.27
CCN1/C(=C/C=C/c2oc3ccc(-c4ccccc4)cc3[n+]2CC)Oc2ccc(-c3ccccc3)cc21	-31	3	.	9	22*	i
C=CCc1ccccc1OCC(O)CN1CCN(c2ccccc2F)CC1 (configuration not stated)	95*	87*	5	-25	-12	-2.6
CN(Cc1ccccc1)C(=O)c1oc(=O)c2ccccc2c1-c1ccccc1	-2	-10	23*	1	31*	-1.1
CNC(=S)NNC(=O)Cc1ccccc1	-5	16	-1	-16	-2	.
Cc1n[nH]c(=S)n1/N=C/c1ccccc1OCc1ccc(Cl)cc1	-39	-21	88*	-23	28*	0.14
C=CCN(CC=C)C(=S)NC(=O)c1ccc(OC)c(Br)c1	3	-12	2	-11	6	56*
O=C(NC(=S)Nc1nc2c(s1)CCCC2)c1ccccc1	-12	-1	1	-1	7	11*
CN(C)c1nc(NCc2ccccc2)nc(SCC(=O)Nc2ccccc2Cl)n1	2	-3	43*	-17	26*	-0.74
COc1ccc(S(=O)(=O)NC(C)(C)C)cc1-c1nnc2c3ccccc3c(C)nn12	-46	-28	36*	-16	30*	-4.3
Cc1ccccc1C(=O)c1c[nH]c(C(N)=O)c1	111*	27	-2	-19	-1	0.81
COc1ccc(C(=O)N2CCOC2CNC(=O)C(=O)NCc2ccc3c(c2)OCO3)cc1 (configuration not stated)	13	-4	.	-30	5	-0.87
COc1cccc(C(=O)Nc2cc3c(cc2C(C)=O)OCCO3)c1	0	9	2	-14	14	-0.047
CSc1ccccc1NC(=S)N/N=C/c1cccn1Cc1cccc(C)c1	5	-11	.	-32	1	.
Cc1nn(-c2ccccc2)c(N2CCCC2)c1/C=N/NC(=S)Nc1ccccc1F	0	3	7	-10	3	0.85
CCC(C)(C)NC(=O)C(c1ccc(C)o1)N(Cc1cccs1)C(=O)Cn1nnc2ccccc21 (configuration not stated)	-131	-36	50*	-16	70*	1.9
CC(C)(C)C(=O)NC(=S)NNC(=O)c1sc2ccccc2c1Cl	1	-6	6	-16	6	48*
COc1ccc(N2CCN(C(=O)c3cc4c(s3)-c3ccccc3S(=O)(=O)C4)CC2)cc1	81*	67*	.	-22	.	0.79
Cc1ccc(-c2[nH]nc3c2C(c2ccoc2)C(C#N)=C(N)O3)cc1C (configuration not stated)	-16	-8	87*	-2	110*	0.78
N#CC(c1ccccc1)c1ccc2c(C(F)(F)F)cc(C(F)(F)F)nc2n1 (configuration not stated)	15	9	-5	-18	-3	1.7

Bioassay records as filed in PubChem.
